One data set relates to HCT-116 (colon cancer). As to the kind of experiment: MTT cytotoxicity assay, HCT-116 colon cancer cells. Conditions: read-out: IC50 against HCT-116. The data set is classed as cell-based, human. A digest of the protocol:
(§1)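 Cells (HCT116 or normal dermal fibroblasts) were obtained from ATCC, seeded per doubling time, and grown in RPMI at 37 °C, humidified 5% CO₂. After 48 h exposure to increasing test compound concentrations, MTT at 5 mg ml⁻¹ working concentration was added for 3 h in the dark, followed by DMSO solubilisation with shaking. OD was read at 570/630 nm, viability expressed as treated/untreated × 100, and IC50 ±SD reported from duplicate wells, ≥3 independent runs.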

For data set [1], the system named is normal dermal fibroblast cells. Nature of the data set: MTT cytotoxicity assay, normal fibroblasts. The data set is classed as cell-based. Conditions: 48 h, read-out: IC50 against normal fibroblasts. A digest of the protocol: as §1
For a further data set, the system named is A549 (lung cancer). As to the kind of experiment: MTT cytotoxicity assay, A549 lung cancer cells. Conditions: for IC50: read-out: IC50 against A549; for lipophilic efficiency (LLE): from cytotoxicity IC50 at A549, DataWarrior. The data set is classed as cell-based, human. A digest of the protocol:
(§2)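 Cells from ATCC, seeded at densities set by doubling time and kept in RPMI at 37 °C, 5% CO₂. They were exposed to increasing concentrations for 48 h. MTT at 5 mg ml⁻¹ working concentration was added for 3 h in the dark, and crystals were dissolved in DMSO. […] LLE was estimated from these IC50 values and compound physicochemical properties.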

The next data set concerns A549 cell migration. Nature of the data set: Wound healing. Conditions: A549 cells, 24 h, control 0%; for inhibition of cell migration at IC50: compound at IC50 concentration; for inhibition of cell migration at Sub IC50: compound at sub-IC50 concentration. The data set is classed as cell-based, human. A digest of the protocol:
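A549 cells were seeded at 35 000 per culture insert and grown 24 h. Proliferation was blocked with 10 μg ml⁻¹ mitomycin C for 2 h, then cells were washed three times. Cells were exposed to two test concentrations (full and sub-level) and the wound imaged at 0 and 24 h. Wound width was measured, and migration inhibition expressed against the untreated control (0%).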

For a further data set, the system named is T47-D (breast cancer). Nature of the data set: MTT cytotoxicity assay, T47-D breast cancer cells. The data set is classed as cell-based, human. Conditions: for IC50: read-out: IC50 against T47-D, MTT, 48 h treatment, ±SD, n = 9; for lipophilic efficiency (LLE): from cytotoxicity IC50 at T47-D (printed H47-D), DataWarrior. A digest of the protocol:
as §2
On the technique in general: Tetrazolium dyes change colour on reduction, which living cells bring about.

The target of a further data set is EGFR kinase (Homo sapiens, UniProt P00533). As to the kind of experiment: EGFR kinase inhibition. The data set is classed as biochemical. Conditions: three independent replicates.
[2] abbreviates: MTT, 48 h treatment, ±SD, n = 9.

In general, IC50 refers to the midpoint of a concentration-inhibition curve.

Each structure is given as a SMILES string. Read-outs that look alike come from different tables or passages of the source. Bounds are passed on as bounds.

EGFR kinase, sequence (P00533 25-1210): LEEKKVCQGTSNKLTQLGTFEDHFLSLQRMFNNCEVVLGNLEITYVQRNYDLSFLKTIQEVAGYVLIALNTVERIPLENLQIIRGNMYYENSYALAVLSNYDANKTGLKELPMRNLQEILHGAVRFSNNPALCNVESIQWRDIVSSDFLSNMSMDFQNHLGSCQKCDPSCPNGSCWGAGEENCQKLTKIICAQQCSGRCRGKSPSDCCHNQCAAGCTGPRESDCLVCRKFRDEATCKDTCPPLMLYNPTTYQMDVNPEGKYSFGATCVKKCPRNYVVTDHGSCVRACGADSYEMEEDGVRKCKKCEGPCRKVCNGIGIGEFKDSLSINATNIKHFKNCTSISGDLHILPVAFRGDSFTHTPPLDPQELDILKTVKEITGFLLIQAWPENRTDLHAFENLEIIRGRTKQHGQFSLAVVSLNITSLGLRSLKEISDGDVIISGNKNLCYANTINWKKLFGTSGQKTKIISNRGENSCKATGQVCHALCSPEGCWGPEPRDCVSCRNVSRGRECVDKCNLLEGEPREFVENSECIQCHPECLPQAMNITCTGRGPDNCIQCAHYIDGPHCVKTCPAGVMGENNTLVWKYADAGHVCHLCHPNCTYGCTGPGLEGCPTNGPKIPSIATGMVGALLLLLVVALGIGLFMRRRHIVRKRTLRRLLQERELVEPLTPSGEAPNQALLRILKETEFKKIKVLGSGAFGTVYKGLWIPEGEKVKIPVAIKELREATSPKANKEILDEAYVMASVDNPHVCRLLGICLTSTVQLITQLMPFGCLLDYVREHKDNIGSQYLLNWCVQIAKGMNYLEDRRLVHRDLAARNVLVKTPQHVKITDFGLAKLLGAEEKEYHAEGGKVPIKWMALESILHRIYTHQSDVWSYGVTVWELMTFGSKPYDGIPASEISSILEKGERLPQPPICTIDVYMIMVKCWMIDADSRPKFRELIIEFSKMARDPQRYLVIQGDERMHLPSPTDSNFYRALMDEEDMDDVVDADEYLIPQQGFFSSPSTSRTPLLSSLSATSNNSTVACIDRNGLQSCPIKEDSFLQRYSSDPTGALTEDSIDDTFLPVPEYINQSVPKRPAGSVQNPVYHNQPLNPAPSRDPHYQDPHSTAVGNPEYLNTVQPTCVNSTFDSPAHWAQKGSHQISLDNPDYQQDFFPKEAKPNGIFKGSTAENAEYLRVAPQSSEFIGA

`O=c1[nH]cc(F)c(=O)[nH]1` [5-FU, reference compound]: the IC50 in the data set on HCT-116 (colon cancer) (setting [2]) turned out to be 11 ± 0.7 µM.

As for `C#CCOc1ccc(/C=N\NC(=O)c2ccccc2)cc1` [7a, (Z)-N′-(4-(prop-2-yn-1-yloxy)benzylidene)benzohydrazide], the IC50 was 237 ± 6 µM with HCT-116 (colon cancer) (Homo sapiens, HCT-116, 48 h); above 500 µM in data set [1]; 200 ± 4 µM in the data set with A549 (lung cancer) (Homo sapiens, A549, 48 h).

On to `C#CCOc1ccc(/C=N\Nc2ccc([N+](=O)[O-])cc2[N+](=O)[O-])cc1` [7c, (Z)-1-(2,4-dinitrophenyl)-2-(4-(prop-2-yn-1-yloxy)benzylidene)hydrazine], for which the IC50 in the data set with HCT-116 (colon cancer) (Homo sapiens, HCT-116, 48 h) was 209 ± 5 µM; in data set [1], above 500 µM; with A549 (lung cancer) (Homo sapiens, A549, 48 h), 156 ± 4 µM.

For the compound `C#CCOc1ccc(/C=N\NC(N)=S)cc1` [7d, (Z)-2-(4-(prop-2-yn-1-yloxy)benzylidene)hydrazine-1-carbothioamide], the half-inhibitory concentration (IC50) was 261 ± 6 µM with HCT-116 (colon cancer) (Homo sapiens, HCT-116, 48 h); above 500 µM in data set [1]; 128 ± 5 µM in the data set on A549 (lung cancer) (Homo sapiens, A549, 48 h).

Take `O=C(Cn1cc(COc2ccc(/C=N/NC(=O)c3ccccc3)cc2)nn1)Nc1nc2ccccc2s1` [8a, (E)-N-(benzo[d]thiazol-2-yl)-2-(4-((4-((2-benzoylhydrazono)-methyl)phenoxy)methyl)-1H-1,2,3-triazol-1-yl)acetamide]: the IC50 is 84 ± 3 µM in the data set on HCT-116 (colon cancer) (Homo sapiens, HCT-116, 48 h); 17 ± 1 µM in the data set with T47-D (breast cancer); above 500 µM in data set [1]; 18 ± 1 µM in the data set with A549 (lung cancer) (Homo sapiens, A549, 48 h). Moreover, in the data set on A549 cell migration, the “inhibition of cell migration at IC50” value stood at 92.4%. Moreover, the “inhibition of cell migration at Sub IC50” value with A549 cell migration amounted to 44.8%. For the same compound, the “% of EGFR inhibition” value at EGFR kinase came out at 98.5 ± 3.1%.

For the compound `Cc1ccc2nc(NC(=O)Cn3cc(COc4ccc(/C=N/NC(=O)c5ccccc5)cc4)nn3)sc2c1` [8b, (E)-2-(4-((4-((2-benzoylhydrazono)methyl)phenoxy)methyl)-1H-1,2,3-triazol-1-yl)-N-(6-methylbenzo[d]thiazol-2-yl)acetamide], the IC50 was 94 ± 1 µM with HCT-116 (colon cancer) (Homo sapiens, HCT-116, 48 h); 13 ± 1 µM with T47-D (breast cancer); above 500 µM in data set [1]; 21 ± 1 µM in the data set with A549 (lung cancer) (Homo sapiens, A549, 48 h). Moreover, the “inhibition of cell migration at IC50” value in the data set on A549 cell migration stood at 78.9%. Also, the “inhibition of cell migration at Sub IC50” value in the data set with A549 cell migration is recorded as 49.8%. Also, the “% of EGFR inhibition” value at EGFR kinase came to 96.8 ± 2.1%.

`CS(=O)(=O)c1ccc2nc(NC(=O)Cn3cc(COc4ccc(/C=N/NC(=O)c5ccccc5)cc4)nn3)sc2c1` [8c, (E)-2-(4-((4-((2-benzoylhydrazono)methyl)phenoxy)methyl)-1H-1,2,3-triazol-1-yl)-N-(6-(methylsulfonyl)benzo[d]thiazol-2-yl)acetamide]: the IC50 was 48 ± 2 µM in the data set on HCT-116 (colon cancer) (Homo sapiens, HCT-116, 48 h); above 500 µM in data set [1]; 25 ± 1 µM in the data set on A549 (lung cancer) (Homo sapiens, A549, 48 h). Further, the “lipophilic efficiency (LLE)” value in the data set on T47-D (breast cancer) was 1.93; in the data set with A549 (lung cancer) it was 1.84. The “% of EGFR inhibition” value at EGFR kinase is 92.3 ± 3.1%.

In the case of `O=C(Cn1cc(COc2ccc(/C=N/NC(=O)c3ccncc3)cc2)nn1)Nc1nc2ccccc2s1` [8d, (E)-N-(benzo[d]thiazol-2-yl)-2-(4-((4-((2-isonicotinoylhydrazono)methyl)phenoxy)methyl)-1H-1,2,3-triazol-1-yl)acetamide], the IC50 was 100 ± 2 µM in the data set on HCT-116 (colon cancer) (Homo sapiens, HCT-116, 48 h); above 500 µM in data set [1]; 38 ± 2 µM in the data set on A549 (lung cancer) (Homo sapiens, A549, 48 h).

For `Cc1ccc2nc(NC(=O)Cn3cc(COc4ccc(/C=N/NC(=O)c5ccncc5)cc4)nn3)sc2c1` [8e, (E)-2-(4-((4-((2-isonicotinoylhydrazono)methyl)phenoxy)methyl)-1H-1,2,3-triazol-1-yl)-N-(6-methylbenzo[d]thiazol-2-yl)acetamide], the IC50 in the data set on HCT-116 (colon cancer) (Homo sapiens, HCT-116, 48 h) was 207 ± 5 µM; in data set [1], above 500 µM; in the data set on A549 (lung cancer) (Homo sapiens, A549, 48 h), 92 ± 2 µM.

On to `CS(=O)(=O)c1ccc2nc(NC(=O)Cn3cc(COc4ccc(/C=N/NC(=O)c5ccncc5)cc4)nn3)sc2c1` [8f, (E)-2-(4-((4-((2-isonicotinoylhydrazono)methyl)phenoxy)methyl)-1H-1,2,3-triazol-1-yl)-N-(6-(methylsulfonyl)benzo[d]thiazol-2-yl)acetamide], for which the IC50 is 149 ± 3 µM with HCT-116 (colon cancer) (Homo sapiens, HCT-116, 48 h); above 500 µM in data set [1]; 38 ± 2 µM in the data set with A549 (lung cancer) (Homo sapiens, A549, 48 h). Besides, the “lipophilic efficiency (LLE)” value in the data set on T47-D (breast cancer) amounted to 2.58; with A549 (lung cancer), 2.66.

In the case of `O=C(Cn1cc(COc2ccc(/C=N\Nc3ccc([N+](=O)[O-])cc3[N+](=O)[O-])cc2)nn1)Nc1nc2ccccc2s1` [8g, (Z)-N-(benzo[d]thiazol-2-yl)-2-(4-((4-((2-(2,4-dinitrophenyl)hydrazono)methyl)phenoxy)methyl)-1H-1,2,3-triazol-1-yl)acetamide], the IC50 in the data set on HCT-116 (colon cancer) (Homo sapiens, HCT-116, 48 h) is 109 ± 3 µM; in data set [1], above 500 µM; in the data set on A549 (lung cancer) (Homo sapiens, A549, 48 h), 103 ± 5 µM.

For `CS(=O)(=O)c1ccc2nc(NC(=O)Cn3cc(COc4ccc(/C=N\Nc5ccc([N+](=O)[O-])cc5[N+](=O)[O-])cc4)nn3)sc2c1` [8i, (Z)-2-(4-((4-((2-(2,4-dinitrophenyl)hydrazono)methyl)phenoxy)methyl)-1H-1,2,3-triazol-1-yl)-N-(6-(methylsulfonyl)benzo[d]thiazol-2-yl)acetamide], the IC50 in the data set on HCT-116 (colon cancer) (Homo sapiens, HCT-116, 48 h) was 162 ± 5 µM; in data set [1], above 500 µM; with A549 (lung cancer) (Homo sapiens, A549, 48 h) it was 89 ± 4 µM. Further, the “lipophilic efficiency (LLE)” value in the data set on T47-D (breast cancer) is on record as 1.52; in the data set with A549 (lung cancer), 1.50.

Take `NC(=S)N/N=C\c1ccc(OCc2cn(CC(=O)Nc3nc4ccccc4s3)nn2)cc1` [8j, (Z)-N-(benzo[d]thiazol-2-yl)-2-(4-((4-((2-carbamothioylhydrazono)methyl)phenoxy)methyl)-1H-1,2,3-triazol-1-yl)acetamide]: the IC50 with HCT-116 (colon cancer) (Homo sapiens, HCT-116, 48 h) is 190 ± 4 µM; in data set [1] it was above 500 µM; with A549 (lung cancer) (Homo sapiens, A549, 48 h) it was 63 ± 2 µM. For the same compound, the “lipophilic efficiency (LLE)” value was 1.81 in the data set on T47-D (breast cancer) and 1.82 with A549 (lung cancer).

Regarding `Cc1ccc2nc(NC(=O)Cn3cc(COc4ccc(/C=N\NC(N)=S)cc4)nn3)sc2c1` [8k, (Z)-2-(4-((4-((2-carbamothioylhydrazono)methyl)phenoxy)methyl)-1H-1,2,3-triazol-1-yl)-N-(6-methylbenzo[d]thiazol-2-yl)acetamide], the IC50 in the data set with HCT-116 (colon cancer) (Homo sapiens, HCT-116, 48 h) was 170 ± 7 µM; in data set [1], above 500 µM; in the data set on A549 (lung cancer) (Homo sapiens, A549, 48 h), 138 ± 4 µM.

As to `CS(=O)(=O)c1ccc2nc(NC(=O)Cn3cc(COc4ccc(/C=N\NC(N)=S)cc4)nn3)sc2c1` [8l, (Z)-2-(4-((4-((2-carbamothioylhydrazono)methyl)phenoxy)methyl)-1H-1,2,3-triazol-1-yl)-N-(6-(methylsulfonyl)benzo[d]thiazol-2-yl)acetamide], the IC50 was 180 ± 4 µM with HCT-116 (colon cancer) (Homo sapiens, HCT-116, 48 h); above 500 µM in data set [1]; 142 ± 3 µM in the data set on A549 (lung cancer) (Homo sapiens, A549, 48 h).

As for `N.N.[Cl][Pt][Cl]` [Cisplatin, reference compound], the IC50 in the data set on A549 (lung cancer) (setting [2]) is 22 ± 1 µM.

For the origin of these results see article PMC11792500 (RSC Advances, 2025).
